Values belong to the molecule of their own block, whether it stands above or below them. Activity calls are given as the source filed them. The calls are words filed in the database; no cut-off is given here.
Assays:
LNCaP [1] = assay: Cytotoxicity against human LnCaP cell line by MTT assay after 72 hrs; assay type: functional, cell-based
How it was run: (§1)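 MTT growth-inhibition assay in prostate cancer cells. Cells were exposed to compounds for 72 h. IC50 was taken from the dose–response data.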

PC-3 = assay: Cytotoxicity against human PC3 cell line by MTT assay after 72 hrs; assay type: functional, cell-based; conditions: PC-3, 72 h; how it was run: as §1
[2] = biological target: T1, Proteasome Macropain subunit MB1 (Homo sapiens, UniProt P28074); assay: Inhibition of chymotrypsin-like activity of proteasome in intact LnCaP cells; assay type: cell-based
T1 sequence (P28074 whole entry): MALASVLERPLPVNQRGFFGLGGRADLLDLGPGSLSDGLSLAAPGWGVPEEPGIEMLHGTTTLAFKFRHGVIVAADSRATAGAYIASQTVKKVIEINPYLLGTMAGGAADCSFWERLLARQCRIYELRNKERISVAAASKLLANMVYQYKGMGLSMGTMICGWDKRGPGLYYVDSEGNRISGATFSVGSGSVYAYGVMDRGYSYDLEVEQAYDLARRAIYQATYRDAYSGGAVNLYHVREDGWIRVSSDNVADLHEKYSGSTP
How it was run: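 Intact LNCaP cells were treated, then whole-cell extracts were assayed for proteasome chymotrypsin-like activity. CuCl2 alone served as control. IC50 values were derived.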

LNCaP [3] = assay: Induction of apoptosis in LnCaP cells assessed as PARP cleavage by Western blot analysis; assay type: functional, cell-based; conditions: Homo sapiens
LNCaP [4] = assay: Inhibition in LnCaP cell line growth by ELISA apoptosis assay upto 20 uM; assay type: functional, cell-based; conditions: Homo sapiens
How it was run: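 Apoptotic cell death in LNCaP cells measured by histone/DNA ELISA. Cells were treated for 72 h at 10 and 20 µM and compared with a control.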

LNCaP [5] = assay: Induction of apoptosis in LnCaP cells measured by hydrogen peroxide assay; assay type: functional, cell-based; conditions: Homo sapiens
How it was run: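 LNCaP cells were treated for 24 h at 4, 7 and 10 µM. H2O2 was then measured with the Amplex Red hydrogen peroxide kit at time points from 1 to 6 h. Absorbance was normalized to control.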

SMILES: O=C(N/N=C/c1ccc2ccccc2n1)c1ccccc1O
IC50 (LNCaP [1]): 20 µM
IC50 (PC-3): 31 µM

IC50 [2]: ≥ 10 µM
SMILES: NC(=S)N/N=C/c1ccc2ccccc2n1
Activity (LNCaP [3]): Active
Activity (LNCaP [4]): Dose-dependent effect
IC50 (LNCaP [1]): 16 µM
Activity (LNCaP [5]): inactive
IC50 (PC-3): 21 µM

SMILES: O=C(N/N=C/c1ccc2ccccc2n1)c1ccccc1
IC50 (LNCaP [1]): 20 µM
IC50 (PC-3): 25 µM
